From ChEMBL document CHEMBL4346747, “Alkynamide phthalazinones as a new class of TbrPDEB1 inhibitors” (Bioorg Med Chem, 2019)

Experiments:
[1] = tested on: Trypanosoma brucei; test: Antitrypanosomal activity against suramin sensitive Trypanosoma brucei Squib427 trypomastigotes assessed as reduction in parasitic cell viability measured after 72 hrs by resazurin dye based fluorimetric analysis; format: functional, organism-based; conditions: Squib427, 72 h
Procedure, shortened: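 Suramin-sensitive Squib-427 trypomastigotes cultured in HMI-9 with 10% heat-inactivated FCS at 37 °C, 5% CO2. About 1.5 × 10^4 parasites per well, five concentrations (64, 16, 4, 1, 0.25 μM), DMSO ≤0.5%, 72 h at 37 °C. Resazurin added, fluorescence read 24 h later (ex 550/em 590 nm) as % viability reduction vs control. Suramin reference; duplicate experiments, mean ± S.E.M.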

[2] = Cytotoxicity against human MRC5 SV2 cells assessed as reduction in cell viability measured after 72 hrs by resazurin dye based fluorimetric analysis
[3] = molecular target: T1, Class 1 phosphodiesterase PDEB1 (Trypanosoma brucei, UniProt Q8WQX9); test: Inhibition of Trypanosoma brucei PDEB1 catalytic domain (565 to 918 residues) expressed in Escherichia coli BL21 incubated for 20 mins using cAMP as substrate by PDELight HTS cAMP phosphodiesterase Kit based luminometry
T1 sequence (Q8WQX9 whole entry): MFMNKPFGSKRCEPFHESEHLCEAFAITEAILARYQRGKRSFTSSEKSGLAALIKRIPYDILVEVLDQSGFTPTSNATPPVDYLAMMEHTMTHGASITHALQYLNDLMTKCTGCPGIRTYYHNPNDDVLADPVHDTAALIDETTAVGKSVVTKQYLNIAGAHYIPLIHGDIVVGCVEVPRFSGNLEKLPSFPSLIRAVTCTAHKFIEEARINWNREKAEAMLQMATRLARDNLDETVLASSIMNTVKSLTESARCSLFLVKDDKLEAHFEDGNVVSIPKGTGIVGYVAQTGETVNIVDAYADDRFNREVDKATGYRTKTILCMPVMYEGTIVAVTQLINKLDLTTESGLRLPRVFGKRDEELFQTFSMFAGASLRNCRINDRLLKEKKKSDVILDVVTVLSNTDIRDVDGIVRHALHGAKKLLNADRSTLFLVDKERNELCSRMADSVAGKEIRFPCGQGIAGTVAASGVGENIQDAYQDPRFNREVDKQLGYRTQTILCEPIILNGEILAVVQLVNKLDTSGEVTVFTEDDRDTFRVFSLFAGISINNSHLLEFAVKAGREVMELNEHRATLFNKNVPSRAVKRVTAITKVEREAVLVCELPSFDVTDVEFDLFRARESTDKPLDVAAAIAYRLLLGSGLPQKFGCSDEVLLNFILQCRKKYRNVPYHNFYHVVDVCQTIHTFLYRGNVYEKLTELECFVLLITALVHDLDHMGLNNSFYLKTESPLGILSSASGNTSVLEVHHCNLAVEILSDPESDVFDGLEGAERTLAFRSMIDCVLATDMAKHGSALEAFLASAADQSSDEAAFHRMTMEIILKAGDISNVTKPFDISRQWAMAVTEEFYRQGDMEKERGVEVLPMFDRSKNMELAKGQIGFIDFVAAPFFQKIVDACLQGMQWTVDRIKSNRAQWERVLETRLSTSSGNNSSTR

[4] = Cytotoxicity against human MRC5 SV2 cells assessed as reduction in cell viability at 64 uM measured after 72 hrs by resazurin dye based fluorimetric analysis
[5] = molecular target: 3',5'-cyclic-AMP phosphodiesterase 4B (Homo sapiens, UniProt Q07343); test: Inhibition of human PDE4B catalytic domain incubated for 20 mins using cAMP as substrate by PDELight HTS cAMP phosphodiesterase Kit based luminometry
[6] = tested on: Trypanosoma brucei; test: Antitrypanosomal activity against bloodstream of Trypanosoma brucei trypanosomes assessed as increase in intracellular cAMP level at 3.2 uM measured per 5x10^6 cells after 4 hrs by direct cAMP enzyme immunoassay kit based ELISA (reference value: 6.66 pmol); format: functional
[7] = tested on: Trypanosoma brucei; test: Antitrypanosomal activity against bloodstream of Trypanosoma brucei trypanosomes assessed as increase in intracellular cAMP level at 8 uM measured per 5x10^6 cells after 4 hrs by direct cAMP enzyme immunoassay kit based ELISA (reference value: 6.66 pmol); format: functional

3',5'-cyclic-AMP phosphodiesterase 4B, sequence (Q07343 whole entry, the tested form may be a part): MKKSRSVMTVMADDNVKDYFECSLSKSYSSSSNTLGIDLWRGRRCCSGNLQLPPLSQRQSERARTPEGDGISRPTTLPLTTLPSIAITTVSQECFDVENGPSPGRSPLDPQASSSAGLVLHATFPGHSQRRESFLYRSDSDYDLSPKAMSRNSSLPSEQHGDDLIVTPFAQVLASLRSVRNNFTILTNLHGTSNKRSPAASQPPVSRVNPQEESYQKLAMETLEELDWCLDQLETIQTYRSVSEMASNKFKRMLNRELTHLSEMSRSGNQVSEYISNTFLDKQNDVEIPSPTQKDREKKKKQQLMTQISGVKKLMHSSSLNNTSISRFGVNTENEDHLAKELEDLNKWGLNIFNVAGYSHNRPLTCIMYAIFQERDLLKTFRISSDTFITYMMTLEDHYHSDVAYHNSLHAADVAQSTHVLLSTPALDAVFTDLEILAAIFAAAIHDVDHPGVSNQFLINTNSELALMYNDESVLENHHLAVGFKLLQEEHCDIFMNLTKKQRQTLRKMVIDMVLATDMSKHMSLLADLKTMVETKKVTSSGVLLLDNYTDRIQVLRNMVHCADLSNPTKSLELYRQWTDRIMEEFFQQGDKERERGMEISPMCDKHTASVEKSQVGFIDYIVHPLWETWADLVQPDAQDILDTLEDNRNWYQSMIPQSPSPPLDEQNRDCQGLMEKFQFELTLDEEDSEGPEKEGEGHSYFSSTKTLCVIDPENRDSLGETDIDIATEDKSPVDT

Ki [3]	Compound	also measured
–	COc1ccc(C2=NN(C(C)C)C(=O)[C@@H]3CC=CC[C@H]23)cc1-c1ccc(C(=O)NCC(N)=O)cc1	IC50 ([1]; read-out: pIC50 (converted)): 6310 nM; CC50 at 72 h [2]: 31600 nM
–	COc1ccc(C2=NN(C3CCCCCC3)C(=O)[C@@H]3CC=CC[C@H]23)cc1-c1ccc(C(=O)NCC(N)=O)cc1	IC50 ([1]; read-out: pIC50 (converted)): 5010 nM; CC50 at 72 h [2]: 39800 nM
1580 nM	COc1ccc(C2=NN(C3CCCCCC3)C(=O)[C@@H]3CC=CC[C@H]23)cc1-c1ccc2c(c1)CNC2=O	–
> 10000 nM	COc1ccc(C2=NN(C(C)C)C(=O)[C@@H]3CC=CC[C@H]23)cc1N1CC(C(N)=O)C1	–
794 nM	COc1ccc(C2=NN(C3CCCCCC3)C(=O)[C@@H]3CC=CC[C@H]23)cc1-c1ccc(C(=O)NCC(N)=O)c(F)c1	–
1260 nM	COCCN1Cc2cc(-c3cc(C4=NN(C5CCCCCC5)C(=O)[C@@H]5CC=CC[C@H]45)ccc3OC)ccc2C1=O (relative stereo)	–
> 10000 nM	COc1ccc(C2=NN(C3CCCCCC3)C(=O)[C@@H]3CC=CC[C@H]23)cc1C#Cc1cnco1 (relative stereo)	–
3980 nM	C#Cc1cc(C2=NN(C3CCCCCC3)C(=O)[C@@H]3CC=CC[C@H]23)ccc1OC (relative stereo)	–
> 10000 nM	CCCCNC(=O)c1ccc(-c2cc(C3=NN(C(C)C)C(=O)[C@@H]4CC=CC[C@H]34)ccc2OC)s1 (relative stereo)	–
> 10000 nM	COc1ccc(C2=NN(C(C)C)C(=O)[C@@H]3CC=CC[C@H]23)cc1-c1ccc(C(=O)NCc2ccco2)s1 (relative stereo)	–
501 nM	COc1ccc(C2=NN(C3CCCCCC3)C(=O)[C@@H]3CC=CC[C@H]23)cc1C#CC(=O)NCc1ccco1 (relative stereo)	Activity [4]: Non-Toxic; IC50 ([1]; read-out: IC50): 600 nM; IC50 ([1]; read-out: pIC50 (converted)): 631 nM; CC50 at 72 h [2]: 50100 nM; Ki [5]: 398 nM
–	COc1ccc(C2=NN(C3CCCCCC3)C(=O)[C@@H]3CC=CC[C@H]23)cc1C#CC(N)=O (relative stereo)	IC50 ([1]; read-out: pIC50 (converted)): 1000 nM; Activity [6]: 19.8 pmol; Activity [7]: 311 pmol; CC50 at 72 h [2]: 10000 nM
1000 nM	COc1ccc(C2=NN(C3CCCCCC3)C(=O)[C@@H]3CC=CC[C@H]23)cc1C#CC(=O)N1CCOCC1 (relative stereo)	–
> 10000 nM	COc1ccc(C2=NN(C3CCCCCC3)C(=O)[C@@H]3CC=CC[C@H]23)cc1-c1ccc(C(=O)NCC(N)=O)cc1C (relative stereo)	–
631 nM	COc1ccc(C2=NN(C3CCCCCC3)C(=O)[C@@H]3CC=CC[C@H]23)cc1C#CC(=O)NCC(N)=O (relative stereo)	IC50 ([1]; read-out: pIC50 (converted)): 3980 nM; CC50 at 72 h [2]: 3980 nM
10000 nM	COc1ccc(C2=NN(C(C)C)C(=O)[C@@H]3CC=CC[C@H]23)cc1-c1ccc(C(N)=O)s1 (relative stereo)	–
398 nM	CCCCNC(=O)C#Cc1cc(C2=NN(C3CCCCCC3)C(=O)[C@@H]3CC=CC[C@H]23)ccc1OC (relative stereo)	Activity [4]: Non-Toxic; IC50 ([1]; read-out: IC50): 600 nM; IC50 ([1]; read-out: pIC50 (converted)): 631 nM; CC50 at 72 h [2]: > 63100 nM; Ki [5]: 631 nM
794 nM	COCCNC(=O)C#Cc1cc(C2=NN(C3CCCCCC3)C(=O)[C@@H]3CC=CC[C@H]23)ccc1OC (relative stereo)	IC50 ([1]; read-out: pIC50 (converted)): > 63100 nM; CC50 at 72 h [2]: > 63100 nM; Ki [5]: 1580 nM
> 10000 nM	COCCNC(=O)c1ccc(-c2cc(C3=NN(C(C)C)C(=O)[C@@H]4CC=CC[C@H]34)ccc2OC)s1 (relative stereo)	–
> 10000 nM	CCCCNC(=O)C1CN(c2cc(C3=NN(C(C)C)C(=O)[C@@H]4CC=CC[C@H]34)ccc2OC)C1 (relative stereo)	–
> 10000 nM	COc1ccc(C2=NN(C(C)C)C(=O)[C@@H]3CC=CC[C@H]23)cc1-c1ccc(C(=O)NCC(N)=O)s1 (relative stereo)	–
6310 nM	COc1cc(-c2cc(C3=NN(C4CCCCCC4)C(=O)[C@@H]4CC=CC[C@H]34)ccc2OC)ccc1C(=O)NCC(N)=O (relative stereo)	–
> 10000 nM	COc1ccc(C2=NN(C(C)C)C(=O)[C@@H]3CC=CC[C@H]23)cc1N1CC(C(=O)NCC(N)=O)C1 (relative stereo)	–
1260 nM	COc1ccc(C2=NN(C3CCCCCC3)C(=O)[C@@H]3CC=CC[C@H]23)cc1-c1ccc2c(c1)CN(CC(N)=O)C2=O (relative stereo)	–
2000 nM	COc1ccc(C2=NN(C3CCCCCC3)C(=O)[C@@H]3CC=CC[C@H]23)cc1-c1ccc(C(=O)NCC(N)=O)cc1F (relative stereo)	–
7940 nM	COc1cc(C(=O)NCC(N)=O)ccc1-c1cc(C2=NN(C3CCCCCC3)C(=O)[C@@H]3CC=CC[C@H]23)ccc1OC (relative stereo)	–
> 10000 nM	COc1ccc(C2=NN(C(C)C)C(=O)[C@@H]3CC=CC[C@H]23)cc1N1CC(C(=O)NCc2ccco2)C1 (relative stereo)	–
2000 nM	COc1ccc(C2=NN(C3CCCCCC3)C(=O)[C@@H]3CC=CC[C@H]23)cc1-c1ccc(C(=O)NCC(N)=O)c(C)c1 (relative stereo)	–
